TRPC4 inh: TRPC4 (mouse) channel inhibition. Q9QUQ5. HEK293 TRPC4beta/mu-opioid, DAMGO-evoked Fluo4 calcium flux; stronger effect = lower value. B-score at 10 µM. 0.39% of 300,000 active;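 active means B-score over 3 SD under the library average, no early fluorescence shift, positive overall ratio signal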
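Assay system: Stable TRPC4beta/mu-opioid receptor HEK293 cells | Reagent: DAMGO in two steps, submaximal then maximal | Compound dosing: Single concentration per test compound | Signal: Fluo4 Ca2+ flux fluorescence | Evaluation: Per-well B score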
TRPC4 PAM: allosteric potentiators of mouse TRPC4 channel; Q9QUQ5; HEK293 TRPC4beta/mu-opioid, DAMGO EC20, Fluo-4 Ca2+ flux; stronger effect = higher value; B-score at 10 µM; 0.42% of 310,000 active;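 active means B-score of calcium response area above 5 SD of library B-scores, with initial fluorescence ratio within 5 SD of library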;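 further: B-score of integrated fluorescence ratio over time as area under calcium response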
TRPC6 inh: mouse TRPC6 channel inhibition. Q61143. HEK293-TRPC6, membrane potential dye, ACh-evoked depolarization; stronger effect = lower value. B-score at 10 µM. 1.1% of 310,000 active. AID 2553;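 active means B-score under library mean minus 3 SD, initial fluorescence not abnormally high, positive integrated signal ratio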;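 further: B-score derived from integrated fluorescence ratio over the kinetic read; more negative B-score means stronger inhibition of depolarization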
Target sequence (Q61143 whole entry, looked up): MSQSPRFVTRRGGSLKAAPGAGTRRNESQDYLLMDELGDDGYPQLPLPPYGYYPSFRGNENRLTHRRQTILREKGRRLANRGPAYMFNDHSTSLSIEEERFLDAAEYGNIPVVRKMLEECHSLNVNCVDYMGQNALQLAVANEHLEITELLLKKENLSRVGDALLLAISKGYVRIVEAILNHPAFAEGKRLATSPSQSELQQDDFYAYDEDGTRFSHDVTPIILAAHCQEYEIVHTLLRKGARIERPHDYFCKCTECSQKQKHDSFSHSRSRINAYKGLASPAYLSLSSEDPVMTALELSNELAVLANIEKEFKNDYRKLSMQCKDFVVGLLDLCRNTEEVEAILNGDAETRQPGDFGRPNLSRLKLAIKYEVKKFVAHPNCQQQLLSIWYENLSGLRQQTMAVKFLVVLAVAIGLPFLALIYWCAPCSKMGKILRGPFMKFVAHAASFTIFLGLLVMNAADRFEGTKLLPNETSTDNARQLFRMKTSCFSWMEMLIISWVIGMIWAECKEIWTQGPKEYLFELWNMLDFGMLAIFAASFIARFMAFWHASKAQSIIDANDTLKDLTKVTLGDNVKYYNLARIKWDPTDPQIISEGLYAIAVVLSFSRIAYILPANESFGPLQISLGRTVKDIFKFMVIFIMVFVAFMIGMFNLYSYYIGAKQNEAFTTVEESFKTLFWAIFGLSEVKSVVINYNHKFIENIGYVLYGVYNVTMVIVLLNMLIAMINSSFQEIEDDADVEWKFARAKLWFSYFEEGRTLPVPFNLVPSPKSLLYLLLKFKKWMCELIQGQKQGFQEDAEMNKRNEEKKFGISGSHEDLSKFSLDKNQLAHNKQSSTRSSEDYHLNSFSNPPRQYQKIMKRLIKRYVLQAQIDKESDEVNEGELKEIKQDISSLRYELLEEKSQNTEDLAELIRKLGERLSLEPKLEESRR
TRPC6 act: activates the mouse TRPC6 cation channel. AID 2550. HEK293-TRPC6 membrane potential dye fluorescence; stronger effect = higher value. Q61143. B-score at 10 µM. 0.13% of 310,000 active;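 active means B-score of the integrated fluorescence ratio above library mean plus 3 SD, and starting fluorescence ratio within library mean plus 5 SD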;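 further: higher score means more depolarization so channel activation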
TRPC4 act: activators of mouse TRPC4 channel | Q9QUQ5 | HEK293 TRPC4beta/mu-opioid, Fluo4 calcium fluorescence; stronger effect = higher value | B-score at 10 µM | 0.49% of 310,000 active;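 active means B-score above 5 SD of library B-scores, and initial fluorescence ratio not above library mean plus 5 SD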;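 further: positive B-score marks a calcium rise read as TRPC4 activation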
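Assay system: HEK293 stable line with TRPC4beta plus mu-opioid receptor. Times: dye 45 min RT, read 110 s. Measured by: kinetic Fluo4 calcium fluorescence. Measure: B score of integrated ratio. Controls: assay buffer as low control, maximal DAMGO as high control.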
TRPC4 spec 2: second selectivity test of TRPC6 inhibitors: effect on mouse TRPC4; shares compounds with TRPC6 inh; HEK293 TRPC4/MOR, membrane potential dye fluorescence; channel activated by saturating DAMGO dose; inhibition, % at 10 µM; 42% of 920 active; AID 2776;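 active means compounds whose fluorescence signal differed from control wells by over 3 SD, either direction, in both duplicate plates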
TRPC4 spec: tests whether TRPC6 inhibitors also affect mouse TRPC4 | shares compounds with TRPC6 inh | HEK293 TRPC4/mu-opioid, membrane potential fluorescence | activity change, negative = inhibition, % at 10 µM | 61% of 920 active;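 active means rise or fall in signal beyond 3 SD of buffer-only wells in both replicate plates, either sign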;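 further: integrated kinetic ratio of fluorescence range over baseline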
HEK293 MPD ctr 2-1: second check of TRPC6 inhibitor effects in parental HEK293 cells; parental HEK293 membrane potential dye fluorescence; maximal acetylcholine challenge after compound addition; shares compounds with TRPC6 inh; 31% of 920 active; signal change vs control, % at 10 µM;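 active means membrane potential signal moving either way by over 3 SD of the maximum-effect control, in both duplicate plates, meaning non-specific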
HEK293 MPD ctr-1: counter-screen for TRPC6 inhibitors: effect in parental HEK293 cells; shares compounds with TRPC6 inh; parental HEK293 membrane potential dye fluorescence; membrane potential signal change, % at 10 µM; 60% of 920 active;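 active means membrane potential signal shifting up or down by more than 3 SD of buffer-only wells, on both duplicate plates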
HEK293 MPD ctr-2: checks TRPC6 modulator effects in parental HEK293 cells. shares compounds with TRPC6 inh. membrane potential dye fluorescence. membrane potential signal change, % at 10 µM. 51% of 2,400 active;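 active means membrane potential signal moves up or down beyond 5 SD from buffer-only wells, on both duplicate plates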
HEK293 MPD ctr 2-2: second check of TRPC6 modulator effects in parental HEK293 cells | membrane potential dye fluorescence; after compound, maximal acetylcholine stimulation | shares compounds with TRPC6 inh | 14% of 2,400 active | inhibition, % at 10 µM;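 active means membrane potential signal drops by more than 5 SD from the mean control signal, in both duplicate plates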;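 further: plate controls were acetylcholine ECmax control wells for no effect and buffer only wells for full effect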
TRPC4/MOR mod: tests whether TRPC6 modulators also affect mouse TRPC4; percent change from control (negative = decrease, positive = increase), % at 10 µM; shares compounds with TRPC6 inh; 69% of 2,400 active; HEK293 TRPC4/mu-opioid, membrane potential fluorescence;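 active means membrane potential signal moved up or down beyond 5 SD of buffer control wells, in both duplicate plates, actives on both sides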;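 further: plate controls were assay buffer wells for no effect and DAMGO maximal-effect wells for full effect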
TRPC4/MOR inh 2: second selectivity test of TRPC6 modulators against mouse TRPC4 | shares compounds with TRPC6 inh | HEK293 TRPC4/mu-opioid, membrane potential dye fluorescence; stimulated with maximal-effect DAMGO | inhibition, % at 10 µM | 55% of 2,400 active | AID 488928;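 active means drop in membrane potential signal beyond 5 SD of the control wells in both duplicate plates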;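 further: TRPC4 counter screen for TRPC6 hits run under conditions tuned for TRPC6 not TRPC4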
TRPC6 block conf: confirmation of mouse TRPC6 inhibitors. shares compounds with TRPC6 inh. HEK293-TRPC6, membrane potential dye, ACh-evoked depolarization. inhibition, % at 10 µM. 43% of 3,300 active. AID 488960;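 active means fluorescence ratio falls more than 5 SD below the full-stimulation control mean, in both duplicate runs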;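 further: integrated fluorescence ratio of peak minus minimum over baseline after agonist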
TRPC6 act conf: mouse TRPC6 activator confirmation | shares compounds with TRPC6 inh | HEK293-TRPC6 membrane potential dye fluorescence, FDSS | activation, % at 10 µM | 11% of 2,800 active | AID 488961;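 active means ratio signal rise beyond 5 SD above unstimulated control wells' mean, seen in both duplicate runs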;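 further: plate controls were buffer EC0 wells for no effect and acetylcholine ECmax response for full effect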
Numbers without * were called inactive; i = inactive; x = no result given. A selection: hits, their analogues and other compounds. The true share with any hit is near 2.3%.

SMILES	TRPC4 inh	TRPC4 PAM	TRPC6 inh	TRPC6 act	TRPC4 act	HEK293 MPD ctr-2	HEK293 MPD ctr 2-2	TRPC4/MOR mod	TRPC4/MOR inh 2	TRPC6 block conf	TRPC6 act conf	others
COc1ccc2[nH]c3c(C)c4ccncc4c(C)c3c2c1	i	i	-6.21*	i	i	-159.0%*	i	-43.0%*	33.0%*	i	i
CCOC(=O)c1c(C)n(C)c2ccc(O)c(CN(CC)CC)c12	i	i	-6.45*	i	i	-112.0%*	i	-14.0%*	52.5%*	54.0%*	i
Cc1cccn2c(=O)c3cc(C(=O)NCC4CCCO4)c(=N)n(C4CCCCC4)c3nc12 (stereo unspecified)	i	i	i	i	i	x	x	x	x	x	x
OCCOc1ccc(C2=NCCO2)cc1	x	i	i	i	i	x	x	x	x	x	x
CC[n+]1c(C)sc2c3ccsc3ccc21	i	i	-6.33*	i	i	-184.5%*	i	-32.5%*	i	i	i
COC(=O)Cc1c(C)nc2nc(-c3ccccc3)[nH]n2c1=O	i	i	i	i	i	x	x	x	x	x	x
COc1ccc2c(OC)c3ccoc3nc2c1OC	i	i	-5.59*	i	i	i	i	i	i	i	x
CN1CCN(C2Cc3ccc(F)cc3Sc3cc(F)c(Cl)cc32)CC1 (stereo unspecified)	i	i	i	i	i	x	x	x	x	x	x
N#Cc1cc(Sc2ccccn2)c([N+](=O)[O-])cc1C#N	i	i	-8.28*	i	i	x	x	x	x	75.0%*	i	TRPC4 spec 2=i;TRPC4 spec=-20.8%*;HEK293 MPD ctr 2-1=-78.0%*;HEK293 MPD ctr-1=-319.5%*
Cc1ccc(N/C(N)=N/c2nc3c(c(=O)[nH]2)CCCC3)c(C)c1	i	i	i	i	i	x	x	x	x	x	x
CC(C)(C)n1nnnc1C(c1ccc(C(F)(F)F)cc1)N(Cc1ccccc1)Cc1ccco1 (stereo unspecified)	i	i	i	i	i	x	x	x	x	x	x
CCC(C)NC(=O)c1ccc(CSc2nc3ccncc3n2Cc2ccc(F)cc2)cc1 (stereo unspecified)	i	i	i	i	i	x	x	x	x	x	x
CCOC(=O)c1cn(CC2CC2)c2cc(F)c(F)cc2c1=O	i	i	-5.42*	i	i	-276.5%*	i	-48.5%*	59.0%*	53.0%*	i
Cc1ccn2c(NC(=O)C(C)(C)Oc3ccc(Cl)cc3)c(-c3cccs3)nc2c1	i	i	-8.79*	i	i	-120.0%*	i	-26.0%*	87.5%*	58.0%*	i
CCN(CC)CCNc1cc(C)c(C#N)c2nc3ccccc3n12	i	i	-10.9*	i	i	-411.0%*	96.5%*	-66.5%*	62.5%*	71.0%*	i
